Reference: publication PMC12749539 (Scientific Reports, 2025)

Legend:
ZIKV = settings: read-out: previously reported EC50; anti-ZIKV; cited from earlier work
[1] = system: Zika virus (ZIKV) MR766 strain; experiment: EC50 dose-response in ZIKV-infected Vero cells; format: cell-based; settings: CC50/EC50, Vero cells
How it was run: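 Vero CCL-81 monolayers were seeded at 1.2 × 10⁶ cells per plate one day before. Serial dilutions of test compound in DMEM (methods: 50–0.2 µM; legend: 0.2–100 µM) were added together with ZIKV MR766 at 100 TCID50/mL. Plates were held 6 days at 37 °C and 5% CO2, with virus and cell controls. Crystal violet read viability. EC50 came from four-parameter logistic fit of triplicate data. SI = CC50/EC50.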

[2] = CC50 cytotoxicity in uninfected Vero cells; format: cell-based; settings: African green monkey
How it was run: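 Vero CCL-81 cells in DMEM with 10% FBS were seeded at 1.2 × 10⁶ cells per plate one day ahead. Uninfected monolayers were exposed to serial dilutions of test compound in DMEM (50–0.2 µM) for 6 days at 37 °C and 5% CO2. Viability was read by crystal violet staining. CC50 came from four-parameter logistic nonlinear regression of triplicate data, with 95% CIs from log-transformed estimates.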

COC1=C[C@]23CCCN2CCc2cc4c(cc2[C@@H]3[C@@H]1O)OCO4 [Cephalotaxine]
EC50 (ZIKV): 40 µM

CCCCC(CC)COC(=O)CC(C(=O)OCC(CC)CCCC)S(=O)(=O)O (stereo not drawn) [Docusate Sodium]
selectivity index (SI) [1]: 3.49
CC50 at 6 days [2]: 8.19 µM
